The compounds below were run against T1, Thyroid hormone receptor alpha (Homo sapiens, UniProt P10827) (assay: Inhibitory activity expressed as concentration required to inhibit the binding of [125I]T3 to human thyroid hormone-alpha).
T1 sequence (P10827 whole entry): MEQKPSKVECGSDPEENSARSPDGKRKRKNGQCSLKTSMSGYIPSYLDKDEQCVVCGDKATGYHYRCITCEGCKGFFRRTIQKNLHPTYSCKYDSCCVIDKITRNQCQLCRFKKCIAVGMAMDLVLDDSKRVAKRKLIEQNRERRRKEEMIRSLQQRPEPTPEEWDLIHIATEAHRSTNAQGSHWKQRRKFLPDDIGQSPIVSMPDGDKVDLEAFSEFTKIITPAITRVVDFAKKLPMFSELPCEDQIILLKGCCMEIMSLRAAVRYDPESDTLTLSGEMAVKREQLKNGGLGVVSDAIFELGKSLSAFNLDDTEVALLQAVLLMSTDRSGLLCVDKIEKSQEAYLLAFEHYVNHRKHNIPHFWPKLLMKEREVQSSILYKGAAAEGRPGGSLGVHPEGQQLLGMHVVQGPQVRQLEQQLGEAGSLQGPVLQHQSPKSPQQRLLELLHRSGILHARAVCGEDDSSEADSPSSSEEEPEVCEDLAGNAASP
How it was run: (§1)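 hTHR from nuclear extracts of baculovirus-infected sf-9 cells, 20 pM final, with [125I]T3 at 200 pM final. Compounds serially diluted in DMSO. Buffer: 400 mM KCl, K phosphate, 1 mM MgCl2, 0.5 mM EDTA, 8.7% glycerol, 6 mM monothioglycerol, 0.5% reticulocyte lysate; 18–20 h, 4 °C. Bound and free separated on Sephadex G-25, gamma-counted. IC50 from competition curve, second of two titrations.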
Work on `O=C(Nc1ccc(Cc2ccc(NC(=O)c3cccc([N+](=O)[O-])c3)cc2)cc1)c1cccc([N+](=O)[O-])c1` yielded an IC50 of 18.1 µM.
Compound `[NH-]C(c1cc(Cl)cc(Cl)c1)=[N+](N)S(=O)(=O)c1cc(Cl)c(Oc2ccc([N+](=O)[O-])cc2Cl)c(Cl)c1` has an IC50 of 0.93 µM.
`N=C(c1ccccn1)N(N)S(=O)(=O)c1cc(Cl)c(Oc2ccc([N+](=O)[O-])cc2Cl)c(Cl)c1` was tested, and the IC50 was 39 µM.
`Cn1c(Cc2nn(C)c(=O)c3ccccc23)ccc1SCC(=O)c1ccc(Cl)cc1Cl` was tested, and the IC50 was 69 µM.
Compound `N=C(CCl)N(N)S(=O)(=O)c1cc(Cl)c(Oc2ccc([N+](=O)[O-])cc2Cl)c(Cl)c1` has an IC50 of 1.8 µM.

What follows are compounds tested against T1, Thyroid hormone receptor alpha (assay: Inhibitory activity expressed as concentration required to inhibit the binding of [125I]T3 to human thyroid hormone-alpha; NA =Inactive).
How it was run: as §1
For `N=C(c1ccc(Cl)cc1)N(N)S(=O)(=O)c1cc(Cl)c(Oc2ccc([N+](=O)[O-])cc2Cl)c(Cl)c1`, the IC50 was “Not Active”.
For `N=C(c1cccnc1)N(N)S(=O)(=O)c1cc(Cl)c(Oc2ccc([N+](=O)[O-])cc2Cl)c(Cl)c1`, the IC50 was “Not Active”.
For `N=C(c1ccc(Cl)cc1)N(N)S(=O)(=O)c1cc(Cl)c(Oc2ccc([N+](=O)[O-])cc2)c(Cl)c1`, the IC50 was “Not Active”.
With `Cn1c(Cc2nn(C)c(=O)c3ccccc23)ccc1SCc1ccc(Cl)cc1Cl` the IC50 was “Not Active”.

Source: ChEMBL document CHEMBL1131011, “Pharmacophores incorporating numerous excluded volumes defined by X-ray crystallographic structure in three-dimensional database searching: application to the thyroid hormone receptor” (J Med Chem, 1998)
